For orientation: MIC means the lowest concentration found to suppress growth. Lower therefore signals inhibition by little substance. As usually defined, the IC50 is the concentration needed to halve the response being measured. The term Km denotes the concentration of substrate that gives half-maximal velocity. Usually kcat stands for the maximal rate divided by the concentration of active sites.

The test system of one assay is Escherichia coli. In words: Antimicrobial activity against rifampicin-resistant Escherichia coli X1037 transconjugant by disk diffusion method. The format is functional.
Conditions: not given
Summed up: (§1)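 Non-β-lactam agents were tested by CLSI disk diffusion. Susceptibility categories were assigned by CLSI criteria.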
(In general: Agar diffusion results depend on both activity and mobility in agar.)
As for `CO[C@@]1(NC(=O)CSC(F)F)C(=O)N2C(C(=O)O)=C(CSc3nnnn3CCO)CO[C@@H]21` [FLOMOXEF], the MIC was at most 1 µg/mL.
In turn, `CN(C)CCn1nnnc1SCC1=C(C(=O)O)N2C(=O)[C@@H](NC(=O)Cc3csc(N)n3)[C@H]2SC1` [CEFOTIAM] registered an MIC above 16 µg/mL.
As for `Cc1nnc(SCC2=C(C(=O)O)N3C(=O)[C@@H](NC(=O)Cn4cnnn4)[C@H]3SC2)s1` [CEFAZOLIN], the MIC is above 16 µg/mL.

For a further assay, the system named is Shigella sonnei. Kind of assay: Antimicrobial activity against Shigella sonnei UIH-1 expressing beta-lactamase CTX-M-64 by disk diffusion method. The format is functional.
Conditions: not given
A digest of the protocol: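 Non-β-lactam susceptibility determined by CLSI disk diffusion on the clinical isolate. Categories assigned by CLSI criteria.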
Regarding `CO[C@@]1(NC(=O)CSC(F)F)C(=O)N2C(C(=O)O)=C(CSc3nnnn3CCO)CO[C@@H]21` [FLOMOXEF], the MIC was at most 1 µg/mL.
Still for that read-out and setting: in the case of `CN(C)CCn1nnnc1SCC1=C(C(=O)O)N2C(=O)[C@@H](NC(=O)Cc3csc(N)n3)[C@H]2SC1` [CEFOTIAM] it was above 16 µg/mL; in that of `Cc1nnc(SCC2=C(C(=O)O)N3C(=O)[C@@H](NC(=O)Cn4cnnn4)[C@H]3SC2)s1` [CEFAZOLIN], above 16 µg/mL.

Target in a further assay: not listed separately
Kind of assay: Inhibition of Shigella sonnei UIH-1 beta-lactamase CTX-M-64 by spectrophotometry in presence of 100 uM nitrocefin.
Conditions: not given
Summed up:
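Recombinant CTX-M-64 was expressed from pET29a in E. coli BL21(DE3)pLysS (0.5 mM IPTG, 3 h, 37°C). It was purified by SP cation exchange (MES pH 6.0, NaCl gradient) then gel filtration. Enzyme was preincubated 5 min at 37°C with varied clavulanic acid before adding 100 μM nitrocefin. Hydrolysis was read at 485 nm in 50 mM phosphate pH 7.0, 37°C. IC50 is the inhibitor level halving the rate.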
As for `O=C(O)[C@H]1/C(=C/CO)O[C@@H]2CC(=O)N21` [CLAVULANIC ACID], the IC50 worked out at 10 nM.

Another assay deals with Escherichia coli. Kind of assay: Antimicrobial activity against Escherichia coli XL-1 Blue harboring plasmid CL1920 by disk diffusion method. The format is functional.
Conditions: not given
Compound `CO[C@@]1(NC(=O)CSC(F)F)C(=O)N2C(C(=O)O)=C(CSc3nnnn3CCO)CO[C@@H]21` [FLOMOXEF] yielded an MIC of at most 1 µg/mL.
Same read-out and setting: in the case of `CN(C)CCn1nnnc1SCC1=C(C(=O)O)N2C(=O)[C@@H](NC(=O)Cc3csc(N)n3)[C@H]2SC1` [CEFOTIAM] it was at most 8 µg/mL.

Another assay relates to Shigella sonnei. The settings on record: UIH-1.
For `O=C(Cc1cccs1)N[C@@H]1C(=O)N2C(C(=O)O)=C(/C=C/c3ccc([N+](=O)[O-])cc3[N+](=O)[O-])CS[C@H]12`, the kcat/Km came to 1.7 ×10⁷ /M/s.
Take `CC(=O)OCC1=C(C(=O)O)N2C(=O)[C@@H](NC(=O)Cc3cccs3)[C@H]2SC1`: the kcat/Km worked out at 4.9 ×10⁶ /M/s.

The test system of the next assay is Shigella sonnei. Kind of assay: Activity at Shigella sonnei UIH-1 beta-lactamase CTX-M-64 by spectrophotometry.
Conditions: not given
Summed up: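 Recombinant enzyme from E. coli BL21(DE3)pLysS/pET29a, purified by cation exchange and gel filtration. Assays at 37°C in 50 mM phosphate pH 7.0, six substrate concentrations, UV-vis readout. Km and kcat from Michaelis-Menten fits of initial rates.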
For `O=C(Cc1cccs1)N[C@@H]1C(=O)N2C(C(=O)O)=C(/C=C/c3ccc([N+](=O)[O-])cc3[N+](=O)[O-])CS[C@H]12`, the Km came to 14.8 µM and the kcat worked out at 252 s⁻¹.
On the same counts, the results for `CC(=O)OCC1=C(C(=O)O)N2C(=O)[C@@H](NC(=O)Cc3cccs3)[C@H]2SC1` are 37.9 µM and 185 s⁻¹.

The subject of another assay is Escherichia coli. Kind of assay: Antimicrobial activity against Escherichia coli XL-1 Blue transconjugant harboring beta-lactamase CTX-M-64 by disk diffusion method. The format is functional.
Conditions: not given
A digest of the protocol: as §1
As for `CO[C@@]1(NC(=O)CSC(F)F)C(=O)N2C(C(=O)O)=C(CSc3nnnn3CCO)CO[C@@H]21` [FLOMOXEF], the MIC is at most 1 µg/mL.
The same measure, in the same setting: in the case of `CN(C)CCn1nnnc1SCC1=C(C(=O)O)N2C(=O)[C@@H](NC(=O)Cc3csc(N)n3)[C@H]2SC1` [CEFOTIAM] it was above 16 µg/mL.
As for `Cc1nnc(SCC2=C(C(=O)O)N3C(=O)[C@@H](NC(=O)Cn4cnnn4)[C@H]3SC2)s1` [CEFAZOLIN], the MIC was above 16 µg/mL.

Another assay relates to Escherichia coli. Kind of assay: Antimicrobial activity against rifampicin-resistant Escherichia coli X1037 by disk diffusion method. The format is functional.
Conditions: not given
Summed up:
as §1
Take `CO[C@@]1(NC(=O)CSC(F)F)C(=O)N2C(C(=O)O)=C(CSc3nnnn3CCO)CO[C@@H]21` [FLOMOXEF]: the MIC was at most 1 µg/mL.
Take `CN(C)CCn1nnnc1SCC1=C(C(=O)O)N2C(=O)[C@@H](NC(=O)Cc3csc(N)n3)[C@H]2SC1` [CEFOTIAM]: the MIC was at most 8 µg/mL.

The record behind these values is ChEMBL document CHEMBL1629574, “Novel chimeric beta-lactamase CTX-M-64, a hybrid of CTX-M-15-like and CTX-M-14 beta-lactamases, found in a Shigella sonnei strain resistant to various oxyimino-cephalosporins, including ceftazidime” (Antimicrob Agents Chemother, 2009).
